Test results reported in ChEMBL document CHEMBL2203103, “Discovery of a novel series of benzimidazole derivatives as diacylglycerol acyltransferase inhibitors” (Bioorg Med Chem Lett, 2012).
Each block holds one compound with its values, some of them ahead of it. Activity calls are given as the source filed them. No cut-off for these calls is given here.

How the values were obtained:
[1] = target: T1, Diacylglycerol O-acyltransferase 1 (Rattus norvegicus, UniProt Q9ERM3); experiment: (§1) Inhibition of DGAT in rat liver microsomes; set-up: species or system Microsome
T1 sequence (Q9ERM3 whole entry): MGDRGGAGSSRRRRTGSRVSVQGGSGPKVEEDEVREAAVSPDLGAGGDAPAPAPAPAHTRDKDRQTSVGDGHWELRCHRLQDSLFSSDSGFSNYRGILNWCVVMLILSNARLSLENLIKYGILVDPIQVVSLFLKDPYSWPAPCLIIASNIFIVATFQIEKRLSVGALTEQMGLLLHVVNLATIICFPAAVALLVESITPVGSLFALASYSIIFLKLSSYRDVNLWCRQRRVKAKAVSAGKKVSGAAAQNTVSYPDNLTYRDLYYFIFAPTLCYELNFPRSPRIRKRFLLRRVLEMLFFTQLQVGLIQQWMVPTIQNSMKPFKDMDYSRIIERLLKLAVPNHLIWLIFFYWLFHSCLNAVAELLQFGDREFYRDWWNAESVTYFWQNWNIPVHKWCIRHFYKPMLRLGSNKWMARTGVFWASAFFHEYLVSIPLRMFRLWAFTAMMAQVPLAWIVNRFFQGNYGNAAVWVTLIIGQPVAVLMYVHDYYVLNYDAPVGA
How it was run: (§2)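 DGAT activity was measured in microsomes prepared from rat liver, using a modified version of Coleman's method. IC₅₀ values were determined.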

[2] = target: T2, Diacylglycerol O-acyltransferase 1 (Rattus norvegicus) (UniProt Q9ERM3); experiment: as §1; conditions: Microsome; how it was run: as §2
T2 sequence (whole entry): T1 sequence (Q9ERM3 whole entry)

Mus musculus [3] = species: Mus musculus; experiment: Antiobesity activity in high fat diet-induced obese mouse assessed as decrease in retroperitoneal fat (reference value: 1.41 +/- 0.29 %); assay type: functional; set-up: scale not given: the % may be the effect or the level left
How it was run: (§3)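 In 6-week-old male diet-induced obese mice, HFD-fed and individually housed (23 °C ± 3 °C, 12-h light–dark, food and water ad libitum), total and retroperitoneal fat were weighed after 5 weeks of treatment. Values are given as (tissue weight/body weight) × 100 and compared with normal-diet and untreated HFD groups.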

Mus musculus [4] = species: Mus musculus; experiment: Antiobesity activity in high fat diet-induced obese mouse assessed as decrease in abdominal and epididymal fat (reference value: 5.34 +/- […]); assay type: functional; set-up: scale not given: the % may be the effect or the level left
Mus musculus [5] = species: Mus musculus; experiment: Antiobesity activity in high fat diet-induced obese mouse assessed as decrease in total fat (reference value: 6.75 +/- 1.18 %); assay type: functional; set-up: scale not given: the % may be the effect or the level left; how it was run: as §3
Mus musculus [6] = species: Mus musculus; experiment: Antidyslipidemic activity in high fat diet-induced obese mouse assessed as increase in blood HDL-cholesterol level (reference value: 17.4 +/- 2.15 mg/dl); assay type: functional
Mus musculus [7] = experiment: Antiobesity activity in high fat diet-induced obese mouse assessed as inhibition of body weight gain at 10 mg/kg after 5 weeks (reference value: 52.9 +/- 1.20 g); assay type: functional
Mus musculus [8] = experiment: Antiobesity activity in high fat diet-induced obese mouse assessed as inhibition of body weight gain at 10 mg/kg after 4 weeks (reference value: 49.9 +/- 1.24 g); assay type: functional
Mus musculus [9] = experiment: Antiobesity activity in high fat diet-induced obese mouse assessed as inhibition of body weight gain at 10 mg/kg after 3 weeks (reference value: 45.9 +/- 2.29 g); assay type: functional
Mus musculus [10] = experiment: Antiobesity activity in high fat diet-induced obese mouse assessed as inhibition of body weight gain at 10 mg/kg after 2 weeks (reference value: 37.8 +/- 3.55 g); assay type: functional
Mus musculus [11] = experiment: Antiobesity activity in high fat diet-induced obese mouse assessed as inhibition of body weight gain at 10 mg/kg after 1 week (reference value: 35.2 +/- 1.57 g); assay type: functional
HepG2 = experiment: Cytotoxicity against human HepG2 cells assessed as cell viability after 48 hrs by MTT assay; assay type: cell-based; conditions: hepg2, 48 h
How it was run: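 HepG2 cells were kept in DMEM with 10% heat-inactivated FBS and 1% penicillin–streptomycin at 37 °C in 5% CO₂. Cells were seeded at 2 × 10⁴ per well, exposed to compound for 48 h, and viability was read by MTT as formazan absorbance at 560 nm.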

Mus musculus [12] = species: Mus musculus; experiment: Antidyslipidemic activity in high fat diet-induced obese mouse assessed as decrease in blood LDL-cholesterol level (reference value: 119 +/- 14.3 mg/dl); assay type: functional
Mus musculus [13] = species: Mus musculus; experiment: Antidyslipidemic activity in high fat diet-induced obese mouse assessed as decrease in total blood triglyceride level (reference value: 120 +/- 11.2 mg/dl); assay type: functional
Mus musculus [14] = species: Mus musculus; experiment: Antidyslipidemic activity in high fat diet-induced obese mouse assessed as decrease in total blood cholesterol level (reference value: 160 +/- 13.9 mg/dl); assay type: functional
[15] = target: T3, Diacylglycerol O-acyltransferase 1 (Homo sapiens) (UniProt O75907); experiment: Residual DGAT activity in human HepG2 cells using [14C]acetate as substrate assessed as formation of [14C]-triglyceride at 3 uM by chromatographic analysis relative to control
T3 sequence (whole entry): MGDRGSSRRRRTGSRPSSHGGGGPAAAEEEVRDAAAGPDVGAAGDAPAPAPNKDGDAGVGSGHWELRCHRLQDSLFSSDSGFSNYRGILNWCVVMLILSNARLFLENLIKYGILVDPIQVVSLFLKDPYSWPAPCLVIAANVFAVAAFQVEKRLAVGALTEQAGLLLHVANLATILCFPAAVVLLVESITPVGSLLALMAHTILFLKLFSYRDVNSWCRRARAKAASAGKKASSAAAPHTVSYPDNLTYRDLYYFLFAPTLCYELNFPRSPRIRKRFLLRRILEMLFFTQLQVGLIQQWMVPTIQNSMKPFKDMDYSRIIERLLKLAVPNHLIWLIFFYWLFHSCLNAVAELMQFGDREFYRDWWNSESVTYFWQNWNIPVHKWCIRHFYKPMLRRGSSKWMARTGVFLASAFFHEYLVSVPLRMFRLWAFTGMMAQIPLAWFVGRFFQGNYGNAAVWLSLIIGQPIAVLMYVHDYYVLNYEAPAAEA

[16] = target: T3, Diacylglycerol O-acyltransferase 1 (Homo sapiens); experiment: Residual DGAT activity in human HepG2 cells using [14C]glycerol as substrate assessed as formation of [14C]-triglyceride at 3 uM by chromatographic analysis relative to control
[17] = target: T3, Diacylglycerol O-acyltransferase 1 (Homo sapiens); experiment: Residual DGAT activity in human HepG2 cells using [14C]acetate as substrate assessed as formation of [14C]-triglyceride at 10 uM by chromatographic analysis relative to control
[18] = target: T3, Diacylglycerol O-acyltransferase 1 (Homo sapiens); experiment: Residual DGAT activity in human HepG2 cells using [14C]glycerol as substrate assessed as formation of [14C]-triglyceride at 10 uM by chromatographic analysis relative to control
Mus musculus [19] = species: Mus musculus; experiment: Antiobesity activity in high fat diet-induced obese mouse assessed as inhibition of body weight gain after 5 weeks (reference value: 52.9 +/- 1.20 g); assay type: functional
Mus musculus [20] = species: Mus musculus; experiment: Antiobesity activity in high fat diet-induced obese mouse assessed as inhibition of body weight gain after 4 weeks (reference value: 49.9 +/- 1.24 g); assay type: functional
Mus musculus [21] = species: Mus musculus; experiment: Antiobesity activity in high fat diet-induced obese mouse assessed as inhibition of body weight gain after 3 weeks (reference value: 45.9 +/- 2.29 g); assay type: functional
Mus musculus [22] = species: Mus musculus; experiment: Antiobesity activity in high fat diet-induced obese mouse assessed as inhibition of body weight gain after 2 weeks (reference value: 37.8 +/- 3.55 g); assay type: functional
Mus musculus [23] = species: Mus musculus; experiment: Antiobesity activity in high fat diet-induced obese mouse assessed as inhibition of body weight gain after 1 week (reference value: 35.2 +/- 1.57 g); assay type: functional

SMILES: O=C(NCc1ccco1)c1ccc2nc(COc3ccc(-c4ccccc4)cc3)[nH]c2c1
IC50 [1]: > 50 µM

SMILES: COc1cc(O)c(CC=C(C)C)c(O)c1C(=O)/C=C/c1ccc(O)cc1
inhibition [2]: Active

SMILES: CC(C)c1cccc(C(C)C)c1NC(=O)c1ccc2nc(COc3ccc(C45CC6CC(CC(C6)C4)C5)cc3)[nH]c2c1
IC50 [1]: > 50 µM

SMILES: O=C(NCc1ccco1)c1ccc2nc(COc3ccccc3)[nH]c2c1
IC50 [1]: > 50 µM

SMILES: O=C(NCc1ccccc1)c1ccc2nc(COc3ccc(C45CC6CC(CC(C6)C4)C5)cc3)[nH]c2c1
IC50 [1]: > 50 µM

SMILES: CN(C)C(=O)c1ccc2nc(COc3ccc(C45CC6CC(CC(C6)C4)C5)cc3)[nH]c2c1
IC50 [1]: > 50 µM

SMILES: O=C(Nc1ccccc1)c1ccc2[nH]c(COc3ccc(C45CC6CC(CC(C6)C4)C5)cc3)nc2c1
IC50 [1]: > 50 µM

SMILES: CCCCCCCCCCC[C@@H](C[C@@H]1OC(=O)[C@H]1CCCCCC)OC(=O)[C@H](CC(C)C)NC=O [ORLISTAT]
Activity (Mus musculus [3]): 0.75% | Activity (Mus musculus [4]): 2.45% | Activity (Mus musculus [5]): 3.2% | Activity (Mus musculus [6]): 30.3 mg/dL | Activity (Mus musculus [19]): 41.2 g | Activity (Mus musculus [20]): 40 g | Activity (Mus musculus [21]): 39.1 g | Activity (Mus musculus [22]): 37.4 g | Activity (Mus musculus [23]): 33.6 g | Activity (Mus musculus [12]): 20.5 mg/dL | Activity (Mus musculus [13]): 40.8 mg/dL | Activity (Mus musculus [14]): 53.8 mg/dL

SMILES: NC(=O)c1ccc2nc(COc3ccc(C45CC6CC(CC(C6)C4)C5)cc3)[nH]c2c1
IC50 [1]: > 50 µM

SMILES: O=C(O)c1ccc2[nH]c(COc3ccc(C45CC6CC(CC(C6)C4)C5)cc3)nc2c1
IC50 [1]: > 50 µM

SMILES: O=C(NCc1cccs1)c1ccc2[nH]c(COc3ccc(C45CC6CC(CC(C6)C4)C5)cc3)nc2c1
IC50 [1]: > 50 µM

Continued, in another order:

IC50 [1]: 20 µM
SMILES: CC(C)NC(=O)c1ccc2nc(COc3ccc(C45CC6CC(CC(C6)C4)C5)cc3)[nH]c2c1

IC50 [1]: 25.4 µM
SMILES: Cc1ccoc1CNC(=O)c1ccc2nc(COc3ccc(C45CC6CC(CC(C6)C4)C5)cc3)[nH]c2c1

IC50 [1]: 11.4 µM
SMILES: Cc1ccc(CNC(=O)c2ccc3nc(COc4ccc(C56CC7CC(CC(C7)C5)C6)cc4)[nH]c3c2)o1

IC50 [1]: 9 µM
SMILES: CC(C)(C)c1ccc(OCc2nc3cc(C(=O)NCc4ccco4)ccc3[nH]2)cc1

IC50 [1]: 11.3 µM
SMILES: O=C(c1ccc2[nH]c(COc3ccc(C45CC6CC(CC(C6)C4)C5)cc3)nc2c1)N1CCCC1

IC50 [1]: 4.4 µM | residual activity [15]: 80.9% | residual activity [16]: 69.5% | residual activity [17]: 53% | residual activity [18]: 45%
SMILES: O=C(NCc1ccco1)c1ccc2[nH]c(COc3ccc(C45CC6CC(CC(C6)C4)C5)cc3)nc2c1
Activity (Mus musculus [3]): 0.94% | Activity (Mus musculus [4]): 3.16% | Activity (Mus musculus [5]): 4.1% | Activity (Mus musculus [6]): 21.2 mg/dL | Activity (Mus musculus [7]): 43.2 g | Activity (Mus musculus [8]): 42.3 g | Activity (Mus musculus [9]): 40.8 g | Activity (Mus musculus [10]): 38.9 g | Activity (Mus musculus [11]): 35.1 g | Activity (HepG2): > 50 µM | Activity (Mus musculus [12]): 43.6 mg/dL | Activity (Mus musculus [13]): 41.8 mg/dL | Activity (Mus musculus [14]): 73.2 mg/dL

IC50 [1]: 9.5 µM
SMILES: O=C(NC[C@@H]1CCCO1)c1ccc2nc(COc3ccc(C45CC6CC(CC(C6)C4)C5)cc3)[nH]c2c1

IC50 [1]: 27.5 µM
SMILES: O=C(c1ccc2[nH]c(COc3ccc(C45CC6CC(CC(C6)C4)C5)cc3)nc2c1)N1CCCCC1

IC50 [1]: 8.7 µM
SMILES: O=C(NC[C@H]1CCCO1)c1ccc2nc(COc3ccc(C45CC6CC(CC(C6)C4)C5)cc3)[nH]c2c1

IC50 [1]: 23 µM
SMILES: COC(=O)c1ccc2[nH]c(COc3ccc(C45CC6CC(CC(C6)C4)C5)cc3)nc2c1

IC50 [1]: 3.1 µM
SMILES: CC1(C)Oc2ncnc(N)c2N=C1c1ccc([C@H]2CC[C@H](CC(=O)O)CC2)cc1

IC50 [1]: 20 µM
SMILES: O=C(NCc1ccccn1)c1ccc2[nH]c(COc3ccc(C45CC6CC(CC(C6)C4)C5)cc3)nc2c1
